Sampled rows, rich in hits. Any-hit rate of the full collection: about 3.1%.
OX1R antag-1 = antagonists of human orexin 1 receptor (OX1R); Orexin/Hypocretin receptor type 1 (Homo sapiens), O43613; OX1R-expressing cells, FRET antagonist read-out; inhibition, % at 6.6 µM; 330,000 tested, 1.8% active; AID 485270, 2010; in the data active = inhibition mostly above about 38%, no sharp cut-off; inactive = mostly below about 40%;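 note: 0% = agonist challenge alone and 100% = reference antagonist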
Target sequence (O43613 whole entry, looked up): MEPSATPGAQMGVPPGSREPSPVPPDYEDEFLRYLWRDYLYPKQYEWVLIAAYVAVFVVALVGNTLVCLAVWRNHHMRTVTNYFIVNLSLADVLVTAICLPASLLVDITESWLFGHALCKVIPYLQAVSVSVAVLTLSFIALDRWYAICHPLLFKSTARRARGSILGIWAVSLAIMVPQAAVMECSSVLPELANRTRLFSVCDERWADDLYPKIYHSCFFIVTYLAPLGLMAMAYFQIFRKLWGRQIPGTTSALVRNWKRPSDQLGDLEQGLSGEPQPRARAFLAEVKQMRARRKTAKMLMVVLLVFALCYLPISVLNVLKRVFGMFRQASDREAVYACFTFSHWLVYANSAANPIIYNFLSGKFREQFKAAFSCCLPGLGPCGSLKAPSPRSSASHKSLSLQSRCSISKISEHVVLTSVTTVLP
OX1R antag-2 = OX1R (HCRTR1) antagonists, primary screen, fluorescence, CHO/OX1R cells, Fluo-8 calcium, orexin A | Fluo-8 calcium fluorescence | inhibition, % at 5 µM | 330,000 tested, 0.43% active | AID 434989, 2010 | Orexin/Hypocretin receptor type 1 (Homo sapiens), O43613;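 active = inhibition above its plate's threshold, mean inhibition of all tested compounds on the plate plus 3 SD, cut at about 37% in these data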;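 note: 0% = orexin A challenge wells and 100% = SB-334867-A antagonist wells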
GPR7 antag = GPR7 receptor antagonists, primary screen, cell-based, fluorescence, single concentration. Neuropeptides B/W receptor type 1 (Homo sapiens), P48145. GPR7-expressing cells, fluorescence antagonist assay. inhibition, % at 4.4 µM. 290,000 tested, 1.1% active. AID 1861, 2009; in the data active = inhibition above about 16%, passing the limit was not always enough;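 note: cells stimulated with the agonist NPW; 0% = agonist with vehicle and 100% = vehicle without agonist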
GalR3 antagonist = GalR3 antagonists in HEK293 cells, primary screen, cell-based, fluorescence readout. 360,000 tested, 0.44% active. AID 651719, 2012. HEK293 GalR3-CNG cAMP membrane potential fluorescence; galR3 body fused to GalR1 C-terminus. Galanin receptor type 3 (Homo sapiens), O60755. inhibition, % at 3 µM;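 active = inhibition above the screen-wide average plus 3 SD, cut at about 13% in these data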;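 note: forskolin and galanin both at EC90 stimulate the cells; cAMP rise reported by CNG channel membrane potential dye signal; 0% = forskolin plus galanin with DMSO and 100% = forskolin alone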
Target sequence (O60755 1-299 limits assumed): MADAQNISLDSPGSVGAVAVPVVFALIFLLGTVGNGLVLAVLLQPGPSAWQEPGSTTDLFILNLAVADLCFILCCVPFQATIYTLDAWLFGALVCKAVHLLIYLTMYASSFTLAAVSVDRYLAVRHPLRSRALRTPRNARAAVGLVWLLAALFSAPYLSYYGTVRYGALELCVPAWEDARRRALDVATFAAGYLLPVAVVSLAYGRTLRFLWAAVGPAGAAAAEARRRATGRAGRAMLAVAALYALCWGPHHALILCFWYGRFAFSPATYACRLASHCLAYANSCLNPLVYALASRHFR
CHO parental Ca = ATP-evoked calcium signal inhibitors, parental CHO, primary screen, counter-screen for OX1R antagonist project, cell-based, fluorescence, Fluo-8 calcium dye; AID 463079, 2010; inhibition, % at 5.6 µM; 330,000 tested, 0.63% active; parental CHO-K1, ATP-induced calcium, Fluo-8 fluorescence;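 active = inhibition above that plate's mean sample inhibition plus 3 SD, cut at about 26% in these data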;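 note: 0% = ATP-challenged DMSO wells and 100% = DMSO wells without ATP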
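material = parental CHO cells | also added = ATP as calcium-mobilizing challenge | dosing = single point at 5.6 µM | detection = intracellular calcium via Fluo-8 no-wash fluorescent dye | read-out = % inhibition | benchmarks = low control ATP plus DMSO, high control DMSO only | repeats = one well per compound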
OX1R Fluo8 conf = OX1R (HCRTR1) antagonists, confirmation, fluorescence, CHO/OX1R cells, Fluo-8 calcium, orexin A; 1,100 tested, 38% active; inhibition, % at 5 µM; shares compounds with OX1R antag-2; AID 492963, 2010; orexin A calcium Fluo-8 fluorescence; in the data active = inhibition above about 29%;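 note: 0% = agonist challenge alone and 100% = reference antagonist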
CHO Ca triplic = ATP-evoked calcium inhibition in parental CHO, counter-screen for OX1R antagonist project, cell-based, fluorescence, CHO-K1, triplicate. shares compounds with OX1R antag-2. ATP-induced calcium, Fluo-8 fluorescence. inhibition, % at 5.6 µM. 1,100 tested, 9.3% active. AID 492965, 2010;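 active = inhibition above a per-plate limit, the mean inhibition of that plate's test compounds plus 3 SD, cut at about 25% in these data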;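 note: 0% = ATP challenge with DMSO and 100% = DMSO without ATP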
OX1R HTRF conf = OX1R (HCRTR1) antagonists, confirmation, cell-based, HTRF | inhibition, % at 6.6 µM | OX1R-expressing cells, HTRF antagonist assay | shares compounds with OX1R antag-1 | AID 492964, 2010 | 1,800 tested, 49% active; in the data active = inhibition above about 55%;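 note: CHO cells expressing OX1R stimulated with orexin A at about EC80; 0% = agonist challenge alone and 100% = reference antagonist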
CHO-K1 HTRF cnt = signal inhibition in parental CHO-K1 cells, counter-screen for OX1R antagonist project, cell-based, HTRF | shares compounds with OX1R antag-1 | HTRF counterscreen | inhibition, % at 6.6 µM | 1,800 tested, 48% active | AID 493232, 2011; in the data active = inhibition above about 17%;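 note: 0% = agonist challenge with vehicle and 100% = vehicle alone without agonist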
Starred values were filed as active, the others as inactive.

How did CCc1c(-c2ccccc2OC)ncn1Cc1cccc(-c2ccccc2)c1 do in these assays?
GalR3 antagonist: -6

Results for COc1ccccc1C(=O)Nc1nc2cc3c(cc2s1)OCCO3 ?
OX1R antag-1: 106*; OX1R antag-2: 39; GPR7 antag: -27; CHO parental Ca: 7; OX1R Fluo8 conf: 51*; CHO Ca triplic: -6; OX1R HTRF conf: 95*; CHO-K1 HTRF cnt: 4

What do the screens show for `COc1ccc(N(CC(=O)Nc2ccc(OC)c(OC)c2)S(=O)(=O)c2ccccc2)cc1Cl`?
OX1R antag-1: 6; OX1R antag-2: -33; GPR7 antag: -16; GalR3 antagonist: 7; CHO parental Ca: -16

Results for Cc1cccc(C)c1N1C(=O)c2ccccc2NC(=O)C1C(=O)NCc1ccco1 (configuration not stated) ?
GalR3 antagonist: -5

Results for CC1Cc2ccccc2N1S(=O)(=O)c1cccc(C(=O)c2nccn2C)c1 (configuration not stated) ?
OX1R antag-1: 40*; OX1R antag-2: 56*; GPR7 antag: -9; GalR3 antagonist: -2; CHO parental Ca: 3; OX1R Fluo8 conf: -3; CHO Ca triplic: -12; OX1R HTRF conf: 34; CHO-K1 HTRF cnt: 4

What do the screens show for `CC(C)c1[nH]nc2c1C(c1ccccc1)NC2=O` (configuration not stated)?
GalR3 antagonist: -6

Results for c1ccc(-c2nccc(-c3ccc4c(c3)OCO4)n2)cc1 ?
OX1R antag-1: 90*; OX1R antag-2: 33; GPR7 antag: 1; GalR3 antagonist: -5; CHO parental Ca: -9; OX1R Fluo8 conf: 13; CHO Ca triplic: 17; OX1R HTRF conf: 84*; CHO-K1 HTRF cnt: 8

Results for CC(=O)c1nnn(-c2cccc(C#N)c2)c1C ?
OX1R antag-1: 4; OX1R antag-2: -4; GPR7 antag: -2; GalR3 antagonist: 0; CHO parental Ca: -2

Results for C=CCn1c2ccccc2c(=O)c2cc(C#Cc3cc(OC)cc(OC)c3)ccc21 ?
OX1R antag-1: 47*; OX1R antag-2: 69*; GalR3 antagonist: 4; CHO parental Ca: -15; OX1R Fluo8 conf: 45*; CHO Ca triplic: -16; OX1R HTRF conf: 66*; CHO-K1 HTRF cnt: 20*

What do the screens show for `COc1ccc(NC(=S)N2CCN(c3ccc4c(c3)C3CCN(C(=O)OCc5ccccc5)C4C3)CC2)c(OC)c1` (configuration not stated)?
GalR3 antagonist: -7

Results for Cc1cc(Br)cc2c1NC(=O)C2(c1c(C)n(C)n(-c2ccccc2)c1=O)c1c(C)n(C)n(-c2ccccc2)c1=O ?
OX1R antag-1: 69*; OX1R antag-2: 31; GPR7 antag: -10; GalR3 antagonist: 2; CHO parental Ca: -8; OX1R Fluo8 conf: 57*; CHO Ca triplic: -6; OX1R HTRF conf: 72*; CHO-K1 HTRF cnt: 8

What do the screens show for `Fc1ccc(C2=CC(c3ccc(Br)o3)n3ncnc3N2)cc1` (configuration not stated)?
OX1R antag-1: 20; OX1R antag-2: 47; GPR7 antag: 2; CHO parental Ca: 36; OX1R Fluo8 conf: 5; CHO Ca triplic: 9

Results for CC1(C(=O)Nc2ccccc2)CCN1C(=O)C1(c2ccccc2)CC1 (configuration not stated) ?
GalR3 antagonist: -6

What do the screens show for `COC(=O)c1sc(NC(=O)c2cc3c(s2)CCCC3)nc1C`?
OX1R antag-1: 89*; OX1R antag-2: 58*; GPR7 antag: 11; GalR3 antagonist: -8; CHO parental Ca: -20; OX1R Fluo8 conf: 27; CHO Ca triplic: -17; OX1R HTRF conf: 98*; CHO-K1 HTRF cnt: -1

How did Cc1[nH]nc(Nc2ccccc2)c1[N+](=O)[O-] do in these assays?
OX1R antag-1: 19; OX1R antag-2: -1; GPR7 antag: -2; GalR3 antagonist: 4; CHO parental Ca: 11

What do the screens show for `O=C(N/N=C/c1c(Cl)[nH]c2ccccc12)c1ccc2c(c1)OCCO2`?
OX1R antag-1: 79*; OX1R antag-2: 3; GPR7 antag: 1; GalR3 antagonist: -1; CHO parental Ca: 2; OX1R HTRF conf: 86*; CHO-K1 HTRF cnt: -3

Results for CCN(CC)c1ccc(/C=C(\C#N)c2ccccn2)cc1 ?
OX1R antag-1: 80*; OX1R antag-2: 34; GPR7 antag: -4; CHO parental Ca: -7; OX1R Fluo8 conf: 4; CHO Ca triplic: -7; OX1R HTRF conf: 90*; CHO-K1 HTRF cnt: 9

What do the screens show for `O=C(CN1C(=O)NC(c2ccccc2)(c2ccccc2)C1=O)NCCc1ccc(F)cc1`?
OX1R antag-1: 69*; OX1R antag-2: 36; GalR3 antagonist: 1; CHO parental Ca: -17; OX1R Fluo8 conf: 31*; CHO Ca triplic: 1; OX1R HTRF conf: 56*; CHO-K1 HTRF cnt: -1

What do the screens show for `COCCNC(=O)C(c1ccc(C)cc1)N(Cc1cccs1)C(=O)CCC(=O)Nc1ccccn1` (configuration not stated)?
OX1R antag-1: 75*; OX1R antag-2: 22; GPR7 antag: -8; GalR3 antagonist: -7; CHO parental Ca: -5; OX1R Fluo8 conf: 25; CHO Ca triplic: -14; OX1R HTRF conf: 82*; CHO-K1 HTRF cnt: -1

Results for CCOC(=O)c1ccc2[nH]c3c(c2c1)CCCC3 ?
OX1R antag-1: 78*; OX1R antag-2: 31; GPR7 antag: -16; GalR3 antagonist: -10; CHO parental Ca: -11; OX1R Fluo8 conf: 5; CHO Ca triplic: -3; OX1R HTRF conf: 52; CHO-K1 HTRF cnt: 0

High-throughput results from PubChem.
